ChEMBL document CHEMBL2202972, “Synthesis and biological evaluation of 2-substituted-4-(3',4',5'-trimethoxyphenyl)-5-aryl thiazoles as anticancer agents” (Bioorg Med Chem, 2012)
One block for each molecule: values may come before it. The source made the active and inactive calls. The rule behind the calls is not given here.

Experiments:
[1] = Inhibition of bovine brain tubulin polymerization preincubated for 15 mins by turbidimetric analysis; set-up: species or system Bos taurus
Method in brief: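 Bovine brain tubulin (10 μM) in glutamate buffer preincubated with varying compound concentrations for 15 min at 30 °C, then chilled to 0 °C. GTP 0.4 mM added and mixtures warmed to 30 °C in a spectrophotometer; assembly followed by turbidity at 350 nm.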

[2] = system: Jurkat; experiment: Antiproliferative activity against human Jurkat cells after 72 hrs by MTT assay; format: functional, cell-based
Method in brief: (§1)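 Cells seeded at 8 × 10³ per well and incubated 18 h at 37 °C, 5% CO₂, then exposed to a range of compound concentrations for 72 h at 37 °C. Jurkat and HL-60 were grown in RPMI-1640, the others in DMEM, with penicillin, streptomycin and 10% FBS. DMSO stocks (10 mM); DMSO ≤0.25% final. Viability by MTT. […] Mean ± SE of ≥3 independent experiments.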

[3] = system: HeLa; experiment: Antiproliferative activity against human HeLa cells after 72 hrs by MTT assay; format: functional, cell-based
[4] = system: HT-29; experiment: Antiproliferative activity against human HT-29 cells after 72 hrs by MTT assay; format: functional, cell-based; details: HT-29, 72 h
[5] = system: HL-60; experiment: Antiproliferative activity against human HL60 cells after 72 hrs by MTT assay; format: functional, cell-based; details: HL-60, 72 h
[6] = system: MCF7; experiment: Antiproliferative activity against human MCF7 cells after 72 hrs by MTT assay; format: functional, cell-based; details: MCF7, 72 h
[7] = system: A549; experiment: Antiproliferative activity against human A549 cells after 72 hrs by MTT assay; format: functional, cell-based; details: A549, 72 h
[8] = system: LoVo; experiment: Antiproliferative activity against human LoVo cells after 72 hrs by MTT assay; format: functional, cell-based; method in brief: as §1
[9] = system: HeLa; experiment: Induction of apoptosis in human HeLa cells assessed as ROS production; format: functional, cell-based
[10] = organism: Bos taurus; experiment: Displacement of [3H]colchicine from tubulin in bovine brain at 5 uM DEAE-cellulose filter method
[11] = system: HeLa; experiment: Induction of survivin phosphorylation at Thr34 in human HeLa cells at 250 to 500 nM after 24 to 48 hrs by Western blot analysis
[12] = system: HeLa; experiment: Induction of apoptosis in human HeLa cells at 500 nM after 24 to 48 hrs by Annexin V-FITC/propidium iodide staining based biparametric cytofluorimetric analysis; format: functional, cell-based
Method in brief: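 HeLa cells treated at 250 or 500 nM for 24 or 48 h, then labelled with annexin-V-FITC (phosphatidylserine) plus propidium iodide. Red and green fluorescence measured by biparametric flow cytometry. Mean ± SEM of three independent experiments.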

[13] = system: HeLa; experiment: Effect on cyclin B expression in human HeLa cells at 250 to 500 nM after 24 hrs by Western blot analysis; format: functional, cell-based
Method in brief: (§2)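 HeLa cells treated for 24 or 48 h, washed twice with ice-cold PBS and lysed on ice 30 min; lysates spun at 15000 ×g, 4 °C. Protein (20 μg) resolved by SDS–PAGE on 7.5–15% gels and blotted to PVDF. Specific primary antibodies for 2 h at room temperature, then peroxidase secondary for 60 min, ECL detection. Membranes stripped and reprobed for β-actin as loading control.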

[14] = system: A549; experiment: Resistance ratio of IC50 for human taxol-resistant A549-T12 cells expressing tubulin mutant gene to IC50 for human A549 cells; format: functional
[15] = system: HeLa; experiment: Induction of apoptosis in human HeLa cells assessed as mitochondrial polarization; format: functional, cell-based
[16] = system: HeLa; experiment: Induction of apoptosis in human HeLa cells assessed as effect on caspase-9 activation at 250 to 500 nM after 24 to 48 hrs by Western blot analysis; format: functional, cell-based; method in brief: as §2
[17] = system: HeLa; experiment: Effect on Bax expression in human HeLa cells at 250 to 500 nM after 24 to 48 hrs by Western blot analysis; format: functional, cell-based; method in brief: as §2
[18] = system: HeLa; experiment: Cell cycle arrest in human HeLa cells assessed as accumulation of cells at G2/M phase at 125 nM after 24 hrs by propidium iodide staining based flow cytometric analysis; format: functional
Method in brief: (§3)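 HeLa or Jurkat cells (5 × 10⁵, exponential growth) treated 24 h with 31–500 nM compound. Cells fixed in ice-cold 70% ethanol, treated with lysis buffer containing RNase A and 0.1% Triton X-100, then stained with propidium iodide. DNA content measured by flow cytometry to give phase distribution. Mean ± SEM of three independent experiments.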

[19] = system: LoVo; experiment: Resistance ratio of IC50 for human doxorubicin-resistant LoVo/DX cells overexpressing P-glycoprotein to IC50 for human LoVo cells; format: functional
[20] = Antiproliferative activity against human doxorubicin-resistant LoVo/DX cells overexpressing P-glycoprotein after 72 hrs by MTT assay; format: functional, cell-based
Method in brief: (§4)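 Resistant sublines cultured under selection: LoVo^Doxo (doxorubicin-resistant LoVo subclone) in complete Ham's F12 with doxorubicin 0.1 μg/mL; A549-T12 in complete DMEM with taxol 12 nM. Seeded at 8 × 10³ per well, 18 h preincubation, then 72 h compound exposure at 37 °C. MTT read-out.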

[21] = system: HeLa; experiment: Induction of apoptosis in human HeLa cells assessed as disappearance of uncleaved caspase-2 protein at 250 to 500 nM after 24 to 48 hrs by Western blot analysis; format: functional, cell-based; method in brief: as §2
[22] = system: HeLa; experiment: Induction of apoptosis in human HeLa cells assessed as increase in caspase-3-mediated PARP cleavage at 250 to 500 nM after 24 to 48 hrs by Western blot analysis; format: functional, cell-based; method in brief: as §2
[23] = system: HeLa; experiment: Induction of apoptosis in human HeLa cells assessed as caspase-3 activation at 250 to 500 nM after 24 to 48 hrs by Western blot analysis; format: functional, cell-based; method in brief: as §2
[24] = system: HeLa; experiment: Induction of apoptosis in human HeLa cells assessed as appearance of cleaved caspase-8 protein at 250 to 500 nM after 24 to 48 hrs by Western blot analysis; format: functional, cell-based; method in brief: as §2
[25] = system: CCRF-CEM; experiment: Resistance ratio of IC50 for human vinblastine-resistant CEM/VBL100 cells overexpressing P-glycoprotein to IC50 for human CEM cells; format: functional
[26] = system: Jurkat; experiment: Cell cycle arrest in human Jurkat cells assessed as accumulation of cells at G2/M phase at 125 nM after 24 hrs by propidium iodide staining based flow cytometric analysis; format: functional; method in brief: as §3
[27] = system: HeLa; experiment: Downregulation of Mcl-1 expression in human HeLa cells at 250 to 500 nM after 24 hrs by Western blot analysis; format: functional, cell-based; method in brief: as §2
[28] = system: CCRF-CEM; experiment: Antiproliferative activity against human CEM cells after 72 hrs by MTT assay; format: functional, cell-based
[29] = system: HeLa; experiment: Downregulation of Bcl-2 expression in human HeLa cells at 250 to 500 nM after 24 to 48 hrs by Western blot analysis; format: functional, cell-based; method in brief: as §2
[30] = system: PBL; experiment: Growth inhibition of PHA-stimulated human PBL after 72 hrs by MTT assay; format: functional
[31] = biological target: T1, M-phase inducer phosphatase 3 (Homo sapiens) (UniProt P30307); experiment: Induction of cdc25C phosphorylation in human HeLa cells assessed as cdc2 kinase dephosphorylation at Tyr15 in human HeLa cells at 250 to 500 nM after 24 to 48 hrs by Western blot analysis; format: cell-based; method in brief: as §2
T1 sequence (whole entry): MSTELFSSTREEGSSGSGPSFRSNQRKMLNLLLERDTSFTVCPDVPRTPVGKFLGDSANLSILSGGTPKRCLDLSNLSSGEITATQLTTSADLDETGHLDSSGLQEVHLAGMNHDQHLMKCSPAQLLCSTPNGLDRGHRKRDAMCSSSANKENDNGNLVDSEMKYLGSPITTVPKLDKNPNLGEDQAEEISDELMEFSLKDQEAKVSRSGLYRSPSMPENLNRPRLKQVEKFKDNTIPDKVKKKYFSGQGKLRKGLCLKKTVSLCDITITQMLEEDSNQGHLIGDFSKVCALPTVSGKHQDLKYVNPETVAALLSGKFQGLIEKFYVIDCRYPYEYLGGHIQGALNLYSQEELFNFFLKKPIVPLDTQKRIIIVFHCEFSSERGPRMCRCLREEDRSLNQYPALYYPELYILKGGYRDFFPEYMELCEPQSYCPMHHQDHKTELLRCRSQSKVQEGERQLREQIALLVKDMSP

[32] = Antiproliferative activity against human vinblastine-resistant CEM/VBL100 cells overexpressing P-glycoprotein after 72 hrs by MTT assay; format: functional, cell-based; details: CEM/VBL100, 72 h
[33] = system: HeLa; experiment: Downregulation of Xiap expression in human HeLa cells at 250 to 500 nM after 24 hrs by Western blot analysis; format: functional, cell-based; method in brief: as §2
[34] = Growth inhibition of human resting PBL after 72 hrs by MTT assay; format: cell-based; details: resting peripheral blood lymphocytes (PBL)
[35] = Antiproliferative activity against human taxol-resistant A549-T12 cells expressing tubulin mutant gene after 72 hrs by MTT assay; format: functional, cell-based; details: A549, 72 h; method in brief: as §4
[36] = biological target: T1, M-phase inducer phosphatase 3 (Homo sapiens); experiment: Induction of cdc25C phosphorylation in human HeLa cells at 250 to 500 nM after 24 to 48 hrs by Western blot analysis; format: cell-based; method in brief: as §2

SMILES: COc1ccc(-c2sc(N(C)C)nc2-c2cc(OC)c(OC)c(OC)c2)cc1
IC50 [1]: > 20000 nM
IC50 [2]: 7600 nM
IC50 [3]: 3370 nM
IC50 [4]: 497 nM
IC50 [5]: 1890 nM
IC50 [6]: 8360 nM
IC50 [7]: > 10000 nM

IC50 [1]: 1100 nM
IC50 [8]: 72 nM
inhibition [10]: 66%
IC50 [2]: 48.6 nM
IC50 [3]: 82.1 nM
IC50 [28]: 61 nM
Activity [31]: Active
IC50 [4]: 702 nM
IC50 [5]: 205 nM
IC50 [6]: 33.4 nM
Activity [36]: Active
SMILES: COc1cc(-c2nc(C)sc2-c2ccc3ccccc3c2)cc(OC)c1OC
Activity [9]: Active
Activity [11]: Active
Activity [12]: Active
Activity [13]: inactive
Ratio IC50 [14]: 1
Activity [15]: Active
Activity [16]: inactive
Activity [17]: inactive
Activity [18]: Active
Ratio IC50 [19]: 2.1
IC50 [20]: 150 nM
Activity [21]: Active
Activity [22]: Active
Activity [23]: Active
Activity [24]: Active
Ratio IC50 [25]: 1.4
Activity [26]: Active
Activity [27]: Active
Activity [29]: Active
GI50 [30]: 285 nM
IC50 [32]: 88 nM
Activity [33]: Active
GI50 at 72 h [34]: 1270 nM
IC50 [35]: 121 nM

IC50 [1]: 1200 nM
inhibition [10]: 68%
IC50 [2]: 19 nM
IC50 [3]: 69.1 nM
IC50 [4]: 423 nM
IC50 [5]: 18.1 nM
IC50 [6]: 10.1 nM
IC50 [7]: 125 nM
SMILES: CNc1nc(-c2cc(OC)c(OC)c(OC)c2)c(-c2ccc(C)cc2)s1

SMILES: CCOc1ccc(-c2sc(C)nc2-c2cc(OC)c(OC)c(OC)c2)cc1
IC50 [1]: 1200 nM
inhibition [10]: 51%
IC50 [2]: 1740 nM
IC50 [3]: 1870 nM
IC50 [4]: 487 nM
IC50 [5]: 253 nM
IC50 [6]: 42.3 nM
IC50 [7]: 3320 nM

IC50 [2]: 7110 nM
IC50 [3]: 3830 nM
IC50 [4]: 396 nM
IC50 [5]: > 10000 nM
IC50 [6]: > 10000 nM
IC50 [7]: 4290 nM
SMILES: COc1cc(-c2nc(C)sc2-c2ccc(C(F)(F)F)cc2)cc(OC)c1OC

IC50 [2]: 1760 nM
IC50 [3]: 500 nM
IC50 [4]: 1420 nM
IC50 [5]: 3430 nM
IC50 [6]: 606 nM
IC50 [7]: 2560 nM
SMILES: COc1ccc(-c2sc(C)nc2-c2cc(OC)c(OC)c(OC)c2)cc1

IC50 [1]: > 20000 nM
IC50 [2]: 6660 nM
IC50 [3]: 4140 nM
IC50 [4]: 3920 nM
IC50 [5]: 3480 nM
IC50 [6]: > 10000 nM
IC50 [7]: 3960 nM
SMILES: COc1cc(-c2nc(N(C)C)sc2-c2ccc(C)cc2)cc(OC)c1OC

IC50 [2]: 517 nM
IC50 [3]: 1100 nM
IC50 [4]: 722 nM
IC50 [5]: 1510 nM
IC50 [6]: 1740 nM
IC50 [7]: 1950 nM
SMILES: COc1cc(-c2nc(C)sc2-c2ccc(C)cc2)cc(OC)c1OC
